Experimental data as given in ChEMBL document CHEMBL4699429, “Novel 1,3,4-thiadiazole compounds as potential MAO-A inhibitors - design, synthesis, biological evaluation and molecular modelling” (RSC Med Chem, 2020).

Target: T1, Amine oxidase [flavin-containing] A (Homo sapiens, UniProt P21397)
T1 sequence (P21397 whole entry): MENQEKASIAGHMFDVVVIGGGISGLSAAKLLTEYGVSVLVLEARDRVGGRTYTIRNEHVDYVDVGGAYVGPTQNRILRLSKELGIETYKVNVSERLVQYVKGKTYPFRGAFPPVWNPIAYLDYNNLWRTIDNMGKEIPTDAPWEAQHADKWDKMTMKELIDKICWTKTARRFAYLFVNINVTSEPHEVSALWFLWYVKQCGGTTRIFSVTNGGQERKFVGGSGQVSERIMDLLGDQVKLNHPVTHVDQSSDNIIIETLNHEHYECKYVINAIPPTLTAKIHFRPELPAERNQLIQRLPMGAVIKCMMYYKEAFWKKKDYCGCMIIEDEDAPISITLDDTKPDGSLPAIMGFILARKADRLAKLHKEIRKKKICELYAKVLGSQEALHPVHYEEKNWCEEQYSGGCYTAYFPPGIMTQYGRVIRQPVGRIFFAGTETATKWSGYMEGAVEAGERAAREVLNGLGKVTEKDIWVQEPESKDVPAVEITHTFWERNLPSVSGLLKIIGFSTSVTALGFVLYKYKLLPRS
Assay: Inhibition of human recombinant MAO-A at 0.01 nM using tyramine as substrate preincubated with enzyme for 30 mins followed by incubation with substrate for 30 mins by Amplex Red reagent based fluorometric method relative to control
Settings: 0.5 h, time 60 min
Outline: (§1)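 Recombinant hMAO-A at 0.5 U/mL in phosphate buffer. Inhibitors are dissolved in 2% DMSO and preincubated with enzyme at 37 °C for 30 min. The working solution is then added: horseradish peroxidase, Amplex (Ampliflu) red and tyramine. Fluorescence (Ex/Em 535/587 nm) is read at 5-min intervals over 30 min at 37 °C. Controls use 2% DMSO. Background without enzyme is subtracted. Peroxidase interference is checked with H2O2.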

Compound | inhibition at 10 pM [%]
CC(C)CNc1nnc(SCC(=O)N(Cc2cccc([N+](=O)[O-])c2)c2ccc(F)cc2)s1 | 6.36
CCCNc1nnc(SCC(=O)N(Cc2cccc([N+](=O)[O-])c2)c2ccc(F)cc2)s1 | 8.5

Target: T1, Amine oxidase [flavin-containing] A
Assay: Inhibition of human recombinant MAO-A at 0.01 uM using tyramine as substrate preincubated with enzyme for 30 mins followed by incubation with substrate for 30 mins by Amplex Red reagent based fluorometric method relative to control
Settings: 0.5 h, time 60 min
Outline: as §1

Compound | inhibition at 0.01 µM [%]
CC(C)CNc1nnc(SCC(=O)N(Cc2cccc([N+](=O)[O-])c2)c2ccc(F)cc2)s1 | 25.5
CCCNc1nnc(SCC(=O)N(Cc2cccc([N+](=O)[O-])c2)c2ccc(F)cc2)s1 | 25.1

Target: T1, Amine oxidase [flavin-containing] A
Assay: Inhibition of human recombinant MAO-A at 1 nM using tyramine as substrate preincubated with enzyme for 30 mins followed by incubation with substrate for 30 mins by Amplex Red reagent based fluorometric method relative to control
Settings: 0.5 h, time 60 min
Outline: as §1

Compound | inhibition at 0.001 µM [%]
CC(C)CNc1nnc(SCC(=O)N(Cc2cccc([N+](=O)[O-])c2)c2ccc(F)cc2)s1 | 17.3
CCCNc1nnc(SCC(=O)N(Cc2cccc([N+](=O)[O-])c2)c2ccc(F)cc2)s1 | 20.5

Target: T1, Amine oxidase [flavin-containing] A
Assay: Inhibition of human recombinant MAO-A at 100 uM using tyramine as substrate preincubated with enzyme for 30 mins followed by incubation with substrate for 30 mins by Amplex Red reagent based fluorometric method relative to control
Settings: 0.5 h, time 60 min
Outline: as §1

Compound | inhibition at 100 µM [%]
CC(C)CNc1nnc(SCC(=O)N(Cc2cccc([N+](=O)[O-])c2)c2ccc(F)cc2)s1 | 84.3
CCCNc1nnc(SCC(=O)N(Cc2cccc([N+](=O)[O-])c2)c2ccc(F)cc2)s1 | 91.1

Target: T1, Amine oxidase [flavin-containing] A
Assay: Inhibition of human recombinant MAO-A using tyramine as substrate preincubated with enzyme for 30 mins followed by incubation with substrate for 30 mins by Amplex Red reagent based fluorometric method
Settings: not given
Outline: as §1, with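 “tyramine.” for “tyramine. Fluorescence (Ex/Em 535/587 nm) is read at 5-min intervals over 30 min at 37 °C.”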

Compound | IC50 [nM]
CC(C)CNc1nnc(SCC(=O)N(Cc2cccc([N+](=O)[O-])c2)c2ccc(F)cc2)s1 | 1790
CCCNc1nnc(SCC(=O)N(Cc2cccc([N+](=O)[O-])c2)c2ccc(F)cc2)s1 | 241

Target: T1, Amine oxidase [flavin-containing] A
Assay: Inhibition of human recombinant MAO-A at 0.1 nM using tyramine as substrate preincubated with enzyme for 30 mins followed by incubation with substrate for 30 mins by Amplex Red reagent based fluorometric method relative to control
Settings: 0.5 h, time 60 min
Outline: as §1

Compound | inhibition at 0.0001 µM [%]
CC(C)CNc1nnc(SCC(=O)N(Cc2cccc([N+](=O)[O-])c2)c2ccc(F)cc2)s1 | 12.6
CCCNc1nnc(SCC(=O)N(Cc2cccc([N+](=O)[O-])c2)c2ccc(F)cc2)s1 | 12

Target: T1, Amine oxidase [flavin-containing] A
Assay: Inhibition of human recombinant MAO-A at 1 mM using tyramine as substrate preincubated with enzyme for 30 mins followed by incubation with substrate for 30 mins by Amplex Red reagent based fluorometric method relative to control
Settings: 0.5 h, time 60 min
Outline: as §1

Compound | inhibition at 1000 µM [%]
CC(C)CNc1nnc(SCC(=O)N(Cc2cccc([N+](=O)[O-])c2)c2ccc(F)cc2)s1 | 93.5
CCCNc1nnc(SCC(=O)N(Cc2cccc([N+](=O)[O-])c2)c2ccc(F)cc2)s1 | 95

Target: T2, Amine oxidase [flavin-containing] B (Homo sapiens, UniProt P27338)
T2 sequence (P27338 whole entry): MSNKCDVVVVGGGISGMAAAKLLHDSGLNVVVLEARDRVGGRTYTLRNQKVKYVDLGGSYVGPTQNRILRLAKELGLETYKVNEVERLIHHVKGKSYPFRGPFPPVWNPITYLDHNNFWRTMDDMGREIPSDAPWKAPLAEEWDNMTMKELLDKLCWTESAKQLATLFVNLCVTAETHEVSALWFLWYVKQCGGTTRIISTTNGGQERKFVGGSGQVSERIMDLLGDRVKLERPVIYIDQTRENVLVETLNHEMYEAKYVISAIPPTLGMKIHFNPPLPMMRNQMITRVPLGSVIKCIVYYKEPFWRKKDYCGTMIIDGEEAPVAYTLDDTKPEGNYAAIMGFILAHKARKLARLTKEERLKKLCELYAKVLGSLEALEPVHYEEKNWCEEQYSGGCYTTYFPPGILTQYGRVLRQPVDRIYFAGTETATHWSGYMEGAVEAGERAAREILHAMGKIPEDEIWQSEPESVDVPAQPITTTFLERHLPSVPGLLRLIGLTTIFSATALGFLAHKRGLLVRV
Assay: Inhibition of human recombinant MAO-B at 100 uM using tyramine as substrate preincubated with enzyme for 30 mins followed by incubation with substrate for 30 mins by Amplex Red reagent based fluorometric method relative to control
Settings: 0.5 h, read-out: INH

Compound | inhibition at 100 µM [%]
CC(C)CNc1nnc(SCC(=O)N(Cc2cccc([N+](=O)[O-])c2)c2ccc(F)cc2)s1 | 24.2
CCCNc1nnc(SCC(=O)N(Cc2cccc([N+](=O)[O-])c2)c2ccc(F)cc2)s1 | 26.8

Target: T1, Amine oxidase [flavin-containing] A
Assay: Inhibition of human recombinant MAO-A at 0.1 uM using tyramine as substrate preincubated with enzyme for 30 mins followed by incubation with substrate for 30 mins by Amplex Red reagent based fluorometric method relative to control
Settings: 0.5 h, time 60 min
Outline: as §1

Compound | inhibition at 0.1 µM [%]
CC(C)CNc1nnc(SCC(=O)N(Cc2cccc([N+](=O)[O-])c2)c2ccc(F)cc2)s1 | 31.8
CCCNc1nnc(SCC(=O)N(Cc2cccc([N+](=O)[O-])c2)c2ccc(F)cc2)s1 | 45.1

Target: T1, Amine oxidase [flavin-containing] A
Assay: Inhibition of human recombinant MAO-A at 1 uM using tyramine as substrate preincubated with enzyme for 30 mins followed by incubation with substrate for 30 mins by Amplex Red reagent based fluorometric method relative to control
Settings: 0.5 h, time 60 min
Outline: as §1

Compound | inhibition at 1 µM [%]
CC(C)CNc1nnc(SCC(=O)N(Cc2cccc([N+](=O)[O-])c2)c2ccc(F)cc2)s1 | 43.2
CCCNc1nnc(SCC(=O)N(Cc2cccc([N+](=O)[O-])c2)c2ccc(F)cc2)s1 | 62.3

Target: T2, Amine oxidase [flavin-containing] B
Assay: Inhibition of human recombinant MAO-B at 1 mM using tyramine as substrate preincubated with enzyme for 30 mins followed by incubation with substrate for 30 mins by Amplex Red reagent based fluorometric method relative to control
Settings: 0.5 h, read-out: INH

Compound | inhibition at 1000 µM [%]
CC(C)CNc1nnc(SCC(=O)N(Cc2cccc([N+](=O)[O-])c2)c2ccc(F)cc2)s1 | 36
CCCNc1nnc(SCC(=O)N(Cc2cccc([N+](=O)[O-])c2)c2ccc(F)cc2)s1 | 42.7

Target: T1, Amine oxidase [flavin-containing] A
Assay: Inhibition of human recombinant MAO-A at 10 uM using tyramine as substrate preincubated with enzyme for 30 mins followed by incubation with substrate for 30 mins by Amplex Red reagent based fluorometric method relative to control
Settings: 0.5 h, time 60 min
Outline: as §1

Compound | inhibition at 10 µM [%]
CC(C)CNc1nnc(SCC(=O)N(Cc2cccc([N+](=O)[O-])c2)c2ccc(F)cc2)s1 | 72.6
CCCNc1nnc(SCC(=O)N(Cc2cccc([N+](=O)[O-])c2)c2ccc(F)cc2)s1 | 78.3
